# Screening data from PubChem.
# Calb biofilm kill = clotrimazole potentiators killing C. albicans biofilm, primary screen, 4-compound mixtures; C. albicans biofilm persisters + clotrimazole, fluorescence viability; primary screen in compound mixtures of four per well; inhibition, % at 7.6 µM; 120,000 tested, 0.02% active;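 active = inhibition above 30.3% in the primary screen of four-compound pools, then above 30% when the compound was retested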;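 also: compounds exposed to preformed 24 h biofilms for 48 h; 0% = untreated biofilm control and 100% = clotrimazole plus chlorhexidine kill blank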
#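 Test system: C. albicans biofilms. Buffer or medium: RPMI/MOPS medium, pH 7.0. Timing: 48 h compound exposure at 37 °C. Technique: Alamar Blue fluorescence. Evaluation: percent inhibition of biofilm viability.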
# Mcl1 Noxa PPI = Mcl-1/Noxa binding inhibitors, primary screen, biochemical, TR-FRET, 1536-well. TR-FRET Mcl-1/Noxa peptide binding, 2 h. inhibition, % at 21.7 µM. 220,000 tested, 1.5% active;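 active = compounds that cut the protein-peptide binding signal by more than 50% relative to plate controls in a single-dose test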;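 also: His-tagged Mcl-1 with rhodamine Noxa BH3 peptide and terbium anti-His antibody; 0% = Mcl-1 plus Noxa peptide wells and 100% = peptide-only wells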
# Target sequence (Q07820 whole entry, looked up): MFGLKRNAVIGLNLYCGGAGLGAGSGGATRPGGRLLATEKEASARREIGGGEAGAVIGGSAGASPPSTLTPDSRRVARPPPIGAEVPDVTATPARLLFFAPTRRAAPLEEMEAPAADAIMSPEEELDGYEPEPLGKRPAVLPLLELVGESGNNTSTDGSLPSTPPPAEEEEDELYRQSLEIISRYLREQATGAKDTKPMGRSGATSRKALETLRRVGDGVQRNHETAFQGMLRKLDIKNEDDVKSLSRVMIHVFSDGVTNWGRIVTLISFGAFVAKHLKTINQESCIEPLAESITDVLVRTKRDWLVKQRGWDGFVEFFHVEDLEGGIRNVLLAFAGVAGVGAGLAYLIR
# Mcl1 Bid PPI = Mcl-1/Bid binding inhibitors, primary screen, biochemical, TR-FRET, 1536-well. Induced myeloid leukemia cell differentiation protein Mcl-1 (Homo sapiens), Q07820. TR-FRET Mcl-1/Bid-Dy647 peptide binding. inhibition, % at 21.7 µM. 220,000 tested, 0.97% active. AID 1021, 2008;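 active = compounds that cut the binding signal by more than half at the single screening dose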;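 also: His-tagged Mcl-1 with europium anti-His antibody binding Bid BH3 peptide; 0% = Mcl-1 plus peptide wells and 100% = peptide-only wells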
# Arbovirus anti = antivirals against arbovirus infection, primary screen, cell-based, full library, 10K replicate subset; 200,000 tested, 0.37% active; arbovirus infection cell-based antiviral screen; inhibition, % at 10 µM; in the data active = inhibition above about 30%
# Bim-Mcl-1 = inhibitors of Bim peptide binding to Mcl-1, primary screen, biochemical, bead-based flow cytometry, multiplex; AID 1009, 2008; Induced myeloid leukemia cell differentiation protein Mcl-1 (Homo sapiens), Q07820; Bim peptide-Mcl-1 binding; 190,000 tested, 0.1% active; inhibition, % at 10 µM; in the data active = inhibition above about 40%;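 also: 0% = no compound tracer wells and 100% = peptide blocker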
# m-calpain inh = inhibitors of pig calpain II, primary screen, biochemical, fluorogenic peptide substrate, 1536-well; purified calpain II, 30 min; inhibition, % at 16 µM; 220,000 tested, 0.37% active; AID 1236, 2008;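 active = inhibition above about 50%, limit read from the data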
# Starred values were filed as active, the others as inactive; i = inactive; x = no result shown. A selection: hits, their analogues and other compounds. The true share with any hit is near 2.8%.
SMILES,Calb biofilm kill,Mcl1 Noxa PPI,Mcl1 Bid PPI,Arbovirus anti,Bim-Mcl-1,m-calpain inh
CC(Cc1c[nH]c2ccccc12)C(=O)O (stereo not drawn),23,57*,-72,1,2,16
COc1ccccc1C(=O)C1CCCN(C(=O)c2cccnc2SC)C1 (stereo not drawn),24,1,-3,5,0,5
COc1ccc(Nc2nc(-c3ccc(OC)cc3)cs2)cc1,15,8,-29,-3,-6,25
O=C(c1cc([N+](=O)[O-])ccc1N1CCOCC1)N1CCCCC1,18,2,-6,-7,x,82*
O=[N+]([O-])c1ccc(Cl)c(-c2ccc(/C=N/c3c(-c4ccco4)nc4ccccn34)o2)c1,x,41,55*,-7,2,-27
O=C(Nc1cnn(Cc2ccc(F)cc2)c1)c1cnccn1,x,-5,-16,-12,0,-4
O=c1ccc2[n+]([O-])c3ccc(O)cc3oc-2c1,20,74*,-74,x,x,25
C/C(C/C(C)=C1/SC(=S)NC1=O)=C1\SC(=S)NC1=O,15,73*,78*,33*,-1,41
CCN(CC)C(=O)COC(=O)c1cc(-c2ccco2)nc2ccccc12,20,90*,-40,11,3,i
C/C(=N\Nc1ccc(C(=O)O)cc1)c1ccc2c(c1)Nc1ccccc1S2,7,87*,57*,x,x,40
Cc1ccc(C(=O)/C=C/c2ccc3c(c2)OCCO3)c(O)c1,25,-4,8,x,x,-2
C=CCSC1=N/C(=C\C=C\c2ccco2)C(=O)S1,x,76*,32,-10,-6,-21
CCCCC(c1nnnn1C1CCCC1)N1CCN(C2CCCC2)CC1 (stereo not drawn),x,11,-3,8,0,7
C#CCNC(=O)C1=C[C@H](c2cn(C(C)=O)c3ccccc23)C[C@H](OCc2ccc(CO)cc2)O1,-1,-1,-9,31*,0,25
CC(C)Oc1ccc(C2CC(=O)N(Nc3ccc([N+](=O)[O-])cc3[N+](=O)[O-])C2=O)cc1 (stereo not drawn),22,8,-5,x,x,-5
O=C(NCc1ccncc1)c1ccc(Oc2ccccc2)cc1,0,9,-10,17,1,-12
CC(C)c1onc(C(=O)Nc2cccnc2Cl)c1[N+](=O)[O-],23,12,-24,13,2,56*
CCOC(=O)CSc1nnc(-c2cccc(Cl)c2)n1CC,x,-9,-27,1,45*,-1
O=C(NC(=S)Nc1ccc2c(c1)OCCO2)c1ccccc1F,-14,33,68*,4,-3,-3
COC(=O)C1=C(C)NC2=C(C(=O)CC(C)(C)C2)C1c1cnn(C)c1C (stereo not drawn),4,17,-26,-1,-3,-164
N#Cc1c(Nc2ccccc2)sc(C(=O)c2ccccc2)c1N,x,10,-43,-25,0,32
CC(=O)C1=C(C)NC2=C(C(=O)c3ccccc32)C1c1ccccc1 (stereo not drawn),13,12,-17,-3,-2,9
CCOC(=O)c1c(NC(=O)COC(=O)c2nc(Cl)ccc2Cl)sc2c1CCC2,0,4,-27,-3,-4,-21
O=C(COC(=O)C(O)c1ccccc1)NC12CC3CC(CC(C3)C1)C2 (stereo not drawn),x,17,-8,-1,-1,-10
CCOc1cc(/C=C(\C#N)C(=O)Nc2ccccc2[N+](=O)[O-])ccc1OCc1cccc2ccccc12,6,2,-8,-32,0,-79
COc1ccc(NC(=O)c2ccc(NC(=O)CN(C)CC(=O)Nc3c(C)cccc3C)cc2)cc1,-4,5,-6,x,x,13
Cc1cc(N2CCCC2)nc2ccc(NC(=S)NC(C)C)cc12,29,61*,-25,-16,-2,-30
C/C(N)=C(/C#N)C(=O)COC(=O)c1ccc(NC(N)=O)cc1,12,-9,-23,x,x,-20
CCc1cc(C(=O)N2CCCC(CNC(=O)c3ccc(-c4ccccc4)cc3)C2)no1 (stereo not drawn),11,10,7,-5,-4,-1
